Results collected from several papers.
Medium: plasma

C=CC(=O)N1CC2CC(n3nc(-c4ccc(C(=O)Nc5ccccn5)cc4)c4c(N)ncnc43)CC2C1 (centres unmarked)  Cmax (male Wistar rat; oral; 30 mg/kg): 1260 ng/mL
COCCOC(=O)C1=C(C)NC(C)=C(C(=O)OC(C)C)C1c1cccc([N+](=O)[O-])c1 (centres unmarked)  Cmax (male Sprague-Dawley rat; oral; 12 mg/kg): 85 ng/mL
N#Cc1[nH]nnc1-c1cccc(OCc2cc(C(F)(F)F)ccc2C(F)(F)F)c1  Cmax (male Sprague-Dawley rat; oral; 10 mg/kg): 4820 ng/mL
COc1ccc(C(C)=O)c(O)c1  Cmax (male Sprague-Dawley rat; oral; 100 mg/kg): 8460 ng/mL
COc1ccc2c(=O)n(C)c(-c3ccccc3)nc2c1  Cmax (male Sprague-Dawley rat; intravenous; 2 mg/kg): 2130 ng/mL
COc1cc2c3c(n(CCCN4CCOCC4)c(=O)c2cc1OC)-c1cc2c(cc1C3=O)OCO2  Cmax (female Fischer 344 rat; intravenous; 24 mg/m²; single dose): 568 ng/mL
CCOC(=O)[C@@]12C[C@@H]1[C@@H](n1ccc3c(NC)nc(C#Cc4ccc(Cl)s4)nc31)[C@H](O)[C@@H]2O  Cmax (male Sprague-Dawley rat; oral; 10 mg/kg): 192 ng/mL
CCc1cc(OC)c2nccc(N3CCc4c(cc(Cn5ccnc5)cc4-c4cn(C)nc4C(F)(F)F)C3=O)c2c1  Cmax (male Sprague-Dawley rat; oral; 50 mg/kg): 2700 ng/mL
COCc1nn(Cc2ccc(Cn3ccccc3=O)cc2)cc1C(=O)NCc1nccc(OC)c1F  Cmax (male Sprague-Dawley rat; oral; 10 mg/kg): 1940 ng/mL
N#Cc1ccc(Nc2nc(N)cc(Oc3c(F)cc(-c4ccc(C#N)cc4)cc3F)n2)cc1  Cmax (Sprague-Dawley rat; intravenous; 1 mg/kg): 251 ng/mL
N#Cc1[nH]nnc1-c1cc(Cl)cc(/C=C/c2cccc(C(F)(F)F)c2)c1  Cmax (male Sprague-Dawley rat; oral; 10 mg/kg): 2670 ng/mL
Cc1c(-c2ccccc2)cccc1N1C(=O)c2cc(CN[C@H](C(=O)O)C(C)O)c(OCc3cccc(C#N)c3)cc2C1=O (some centres unmarked)  Cmax (Sprague-Dawley rat; oral; 50 mg/kg): 26 ng/mL
C#Cc1cccc(Nc2ncnc3cc(OCCOC)c(OCCOC)cc23)c1  Cmax (male Sprague-Dawley rat; oral; 12 mg/kg; single dose): 1580 ng/mL
COCc1nn(Cc2ccc(Cn3ccccc3=O)cc2)cc1C(=O)NCc1c(F)ccc(OC)c1F  Cmax (male Sprague-Dawley rat; oral; 10 mg/kg): 2890 ng/mL
CCc1cc(C(=O)NC)c2nccc(N3CCc4c(cc(Cn5ccnc5)cc4-c4cn(C)nc4C(F)(F)F)C3=O)c2c1  Cmax (male Sprague-Dawley rat; oral; 50 mg/kg; single dose): 6170 ng/mL
O=C(Nc1cc(F)c(F)c(F)c1)c1ccc(F)c(S(=O)(=O)NCc2cccc(B(O)O)c2)c1  Cmax (male Sprague-Dawley rat; intravenous; 2 mg/kg): 460 ng/mL
Cc1noc(-c2cc3cc(-c4nc(C(=O)NCc5ccncc5)[nH]c4C)ccc3[nH]2)n1  Cmax (Sprague-Dawley rat; oral; 10 mg/kg; suspension): 2200 nM
